# Experimental data of several laboratories.
# Protocols differ between the studies behind these lines.
# Target: 5'-AMP-activated protein kinase catalytic subunit alpha-2 (PRKAA2, Homo sapiens, UniProt P54646)
SMILES,effect on,action,technique,tested at,measurement,result
Cc1cc(NC(=O)c2cccc3cc(-c4cccc5[nH]nc(N)c45)ccc23)ccc1F,enzyme activity,inhibitor,,0.1 µM,activity vs control,97%
Cc1ccc(C(=O)Nc2ccc(CN3CCN(C)CC3)c(C(F)(F)F)c2)cc1C#Cc1cnc2cccnn12,enzyme activity,,,23.5 nM,remaining activity,99%
Cc1ccc(C(=O)NCc2ccsc2)cc1C#Cc1cn(C(C)C)c2ncnc(N)c12,enzyme activity,inhibitor,,1 µM,activity vs control,80%
CCN(CC)c1ccc(C2=NNC(=O)CC2C)cc1[N+](=O)[O-] (stereo not shown),enzyme activity,inhibitor,,10 µM,remaining activity,108%
CC1=C(C#N)C(c2ccc3c(c2)c(NC(=O)c2ccccc2C)nn3C)C(C#N)=C(C)N1,cell-free assay,,competition with immobilised ligand,1 µM,remaining binding,99%
CN1CC(Oc2cnc(C#N)cc2-c2ccn3nc(NC(=O)C4CC4)cc3c2)C1,enzyme activity,inhibitor,,1 µM,inhibition,3%
COc1cccc2c(NCc3ccccc3)nc(-n3c(N)nc4ccccc43)nc12,target engagement in cells,inhibitor,chemoproteomics,20 mM,inhibition,11.9%
Cc1ccc(NC(=O)c2ccc(C)c(C(F)(F)F)c2)cc1C#Cc1nn(C2CCC(O)CC2)c2ncnc(N)c12 (stereo not shown),cell-free assay,,,10 µM,remaining signal,90%
COc1cc(-c2cc(-c3ccc(N4CCNCC4)cc3)cnc2C)cc(OC)c1OC,enzyme activity,inhibitor,,0.1 µM,inhibition,1%
CCCCN(CCCC)C(=O)CN1C[C@H](c2cc(OC)c3c(c2)OCO3)[C@@H](C(=O)O)[C@@H]1CC(C)(C)CCC,cell-free assay,,competition with immobilised ligand,1 µM,remaining binding,100%
CCCOc1ccc(OC)c(F)c1C(=O)c1ccc(C(=O)N[C@@H]2CNC[C@H]2NC(=O)c2ccc3[nH]ncc3c2)cc1,enzyme activity,inhibitor,,50 nM,remaining activity,51%
Nc1ncnc2occ(-c3ccc(NC(=O)Nc4cc(C(F)(F)F)ccc4F)cc3)c12,cell-free assay,,,20 µM,remaining signal,7.6%
O=C(O)c1cc(-c2ccc(C3CCNCC3)cc2)c2ccc(-c3ccc(C(F)(F)F)cc3)cc2c1,cell-free assay,,competition with immobilised ligand,1 µM,remaining binding,100%
